Cneo AK release – Cryptococcus neoformans cell lysis inducers, primary screen, AK release luminescence, single concentration. C. neoformans lysis, adenylate kinase release luminescence, 4 h; normalised: neutral wells 0, clomiphene wells 100. lysis activity, % at 15 µM. 360,000 compounds, 0.2% hits. AID 651654, 2012;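 active = mean lysis activity across replicates of at least 80%, whatever share of replicates individually reach that level; inactive = mean lysis activity below 80%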
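Schedule: static 4 h at 37 °C with compound, 1 h detection; system: C. neoformans cells; benchmarks: Clomiphene as positive control; buffer or medium: fresh YPD medium; measure: luminescence rise reflecting yeast cell lysis; measured by: luminescent adenylate kinase detection reagent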
CFTR F508del cor – F508del CFTR correction, initial screen, CFBE line, single point. CFBE cells, YFP halide quenching; stimulated with forskolin plus potentiator P3; % fluorescence drop versus neutral controls. activity (quench increase), % at 7.58 µM. 350,000 compounds, 0.36% hits. AID 720511, 2013;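 active = mean added fluorescence quench of at least 8% versus neutral control, with both replicates also reaching 8%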;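 also: cells transiently co-express mutant CFTR-F508del with the halide-sensitive YFP; corrector assay measuring rescue of mutant channel to the surface after 24 h compound exposure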
CaV13 ICDI inh – Disruptors of the CACNA1D IQ motif to Ca2+-dependent inactivation inhibitor domain association, primary screening, Förster resonance energy transfer in intact living … | HEK cells, CFP/YFP FRET ICDI-IQ, plate reader, 10 min; percent FRET-ratio fall versus neutral wells | inhibition, % at 12.3 µM | 340,000 compounds, 0.098% hits | AID 743397;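 active = mean replicate inhibition of at least 30% and at least 1% of replicates passing that level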
rRNA inh HTS – reduced GFP signal of wild-type E. coli, primary screen, bacterial rRNA inhibitor project, GFP/RFP fluorescence, OD600, single point. E. coli WT GFP vs humanized-ribosome RFP mutants, 24 h; active compounds read low; DMSO median 0, no signal -100. AID 720706, 2013. GFP signal change (wild-type ribosome), % (test concentration not listed). 350,000 compounds, 1.6% hits;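 active = significant combined selectivity score with lowered wild-type GFP, culture density cut under 30%, mutant RFP and density less affected; inactive = any of these conditions unmet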
Each line names hits and unclear results; the compound was inactive in the other large screens. Sampled rows, rich in hits. Any-hit rate of the full collection: about 1.7%.

Nc1ccccc1SC(CC(=O)c1ccccc1)c1cccc([N+](=O)[O-])c1 (stereo not drawn)	rRNA inh HTS -24.2
CCOc1ccc(NC(=S)N2CCN(C/C=C/c3ccccc3)CC2)cc1	rRNA inh HTS -28.0 (no result: Cneo AK release)
C[C@@H]1CN(C)C(=O)Cc2cc(NS(C)(=O)=O)ccc2O[C@H]1CN(C)S(C)(=O)=O	none (no result: Cneo AK release, CFTR F508del cor, CaV13 ICDI inh)
COc1cccc(/C=N/Nc2ncnc(Cl)c2N)c1O	CFTR F508del cor 23 (no result: Cneo AK release)
Cc1ccc(-c2cccc(CN3CCN(C(C)C)C(CCO)C3)c2)o1 (stereo not drawn)	CFTR F508del cor 11 (no result: Cneo AK release)
O=C(/C=C/c1ccc([N+](=O)[O-])cc1)NC1CC2CCC1C2 (stereo not drawn)	rRNA inh HTS -28 (no result: Cneo AK release)
CN(Cc1c(C(=O)N/N=C/c2ccccc2)nnn1-c1nonc1N)c1ccccc1	rRNA inh HTS -27.2
CC(C)(C)[C@H]1CCC(=O)N([C@H](CSc2ccccc2)Cc2ccccc2)CC1	CaV13 ICDI inh 34.5
CC(=O)Oc1ccc(/C=C2/CCc3ccccc3C2=O)cc1	rRNA inh HTS -30.7
C[C@@H]1CCCCO[C@@H](CN(C)C(=O)Nc2ccccc2)[C@@H](C)CN([C@@H](C)CO)C(=O)c2cc(NS(=O)(=O)c3ccccc3)ccc2O1	none (no result: Cneo AK release, CaV13 ICDI inh)
COc1cc2sc3cc(NCC[C@@H]4CCCN4C)ccc3c(=O)c2cc1OC	CaV13 ICDI inh 36.2
O=C(C[C@H]1C=C[C@H](NC(=O)Nc2ccccc2F)[C@@H](CO)O1)NCc1ccc(F)cc1	none (no result: CaV13 ICDI inh)
CC(C)NC(=O)N(C)C[C@@H]1OCCCC[C@H](C)Oc2ccc(NS(=O)(=O)c3ccc(Cl)cc3)cc2C(=O)N([C@@H](C)CO)C[C@H]1C	none (no result: CaV13 ICDI inh)
Cc1ccc2oc(C(=O)N(CCO)Cc3ccccc3)c(C)c2c1	rRNA inh HTS -17
C[C@H]1CN([C@@H](C)CO)C(=O)Cc2cc(NC(=O)Cc3cn(C)c4ccccc34)ccc2O[C@@H]1CN(C)C(=O)Nc1ccc(C(F)(F)F)cc1	none (no result: CaV13 ICDI inh)
COc1cccc(OC)c1C(=O)NC(=S)Nc1ccc2oc(-c3ccncc3)nc2c1	rRNA inh HTS -14
CCCN1C[C@@H](C)[C@H](OC)CN(C)C(=O)c2ccc(NC(=O)c3cnccn3)cc2OC[C@@H]1C	none (no result: CaV13 ICDI inh)
O=C(C[C@@H]1C[C@@H]2c3cc(NC(=O)Nc4ccc(F)cc4)ccc3O[C@@H]2[C@@H](CO)O1)NCC1CC1	Cneo AK release 86.5 (no result: CaV13 ICDI inh)
O=C(NC(=S)N1CCN(C/C=C/c2ccccc2)CC1)c1ccc(Cl)nc1	rRNA inh HTS -49.0
CCOc1ccc(-c2c[n+]3c(n2-c2ccccc2)CCCCC3)cc1	rRNA inh HTS -38.6 (no result: Cneo AK release)
COc1ccc(-n2cc(C(=O)c3ccccc3O)cn2)cc1	none (no result: Cneo AK release)
O=C(CNC1CCCCC1)NN=C(c1ccccc1)c1ccccc1	CFTR F508del cor 11.9 (no result: Cneo AK release)
CN1C(=O)c2cc(NC(=O)c3ccc(F)cc3)ccc2OC[C@@H]2O[C@@H](CC(=O)NCC3CCCCC3)CC[C@H]21	none (no result: CaV13 ICDI inh)
O=C(NCCOc1nc(N2CCCCC2)nc(N2CCCCC2)n1)Nc1ccccc1	none
CO[C@@H]1CN(C)C(=O)c2cc(NC(=O)Nc3ccccc3F)ccc2OC[C@@H](C)N(Cc2ccccc2C(=O)O)C[C@@H]1C	none (no result: CaV13 ICDI inh)
O=C(O)c1ccc(/C=N/Nc2cccc(C(F)(F)F)c2)cc1	rRNA inh HTS -41.0
COc1cc(-c2noc(C)c2C#Cc2ccccn2)cc(OC)c1OC	CFTR F508del cor 10
CCOC(=O)c1[nH]c2ccccc2c1NC(=O)c1ccc(Br)o1	rRNA inh HTS -19
Nc1nonc1-n1nnc(C(=O)N/N=C/c2cccs2)c1CSc1ccccc1	none
COc1ccc(C(=O)N(c2ccccc2)c2nccc3ccccc23)cc1OC	rRNA inh HTS -18.5
CCOCCCNC(=O)/C=C1\Sc2ccccc2N(Cc2ccccc2F)C1=O	rRNA inh HTS -17
O=C(O)CSc1nnc(-c2ccccc2Br)n1-c1cccc(C(F)(F)F)c1	rRNA inh HTS -24 (no result: Cneo AK release)
Cn1cc([N+](=O)[O-])c(C(=O)Nc2ccn(C34CC5CC(CC(C5)C3)C4)n2)n1	rRNA inh HTS -26 (no result: Cneo AK release, CFTR F508del cor)
COC(=O)Cc1c(O)ccn(CCc2ccc(OC)c(OC)c2)c1=O	none
O=C1/C(=C/c2cccs2)COc2ccccc21	none (no result: Cneo AK release)
Cc1ccc(N2C(=O)C(F)(F)C2c2ccccc2)cc1 (stereo not drawn)	none
COc1ccc(C#Cc2ccc3c(c2)O[C@@H](CN(C)C(=O)Nc2cccc(OC)c2)[C@H](C)CN([C@@H](C)CO)S3(=O)=O)cc1	none

Screening data: PubChem BioAssay, Broad Institute
